In the experiment the test system is MCF-7 human breast tumor xenograft. Nature of the experiment: In vivo anticancer activity in human breast tumor xenograft model. Details: species or system female nude (nu/nu) mice. The conditions noted are these: 10 mg/kg BW. The procedure, abridged: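 Female nu/nu mice (6~7 weeks) were given about 1.5×10^7 MCF-7 cells subcutaneously in the dorsal back, in medium:Matrigel 1:1. Estradiol cyclopentyl propionate (100 µg/mouse) was given s.c. twice weekly. Once tumors reached ≥5 mm, mice were randomised, six per group, to 5 mg/kg BW test compound for 45 days, paclitaxel 10 mg/kg, or vehicle. Tumor size, BW and toxicity signs were recorded every 4 days.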

SMILES strings stand for the structures.

As to `CC(=O)O[C@H]1C(=O)[C@@]2(C)[C@H]([C@H](OC(=O)c3ccccc3)[C@]3(O)C[C@H](OC(=O)[C@H](O)[C@@H](NC(=O)c4ccccc4)c4ccccc4)C(C)=C1C3(C)C)[C@]1(OC(C)=O)CO[C@@H]1C[C@@H]2O` [paclitaxel], the tumor growth entry is given as “significantly (p<0.001) inhibited tumor growth”.

Source of the values: paper PMC8473721 (Journal of Inflammation Research, 2021).
